Data set [1] is described as follows: Competitive inhibition of hexa-His-tagged human soluble epoxide hydrolase N-terminal phosphatase domain expressed in Escherichia coli BL21(DE3) pre-incubated for 30 mins before DiFMUP substrate addition by fluorescence based assay.
Data set [2] in a line: Half life in Sprague-Dawley rat at 30 mg/kg, po monitored over 8 hrs by LC-MS analysis. The format is ADME, organism-based. The conditions noted are these: in vivo. In a few lines:
(§1)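 Male Sprague-Dawley rats (n = 3) given a single oral dose of 30 mg/kg. Plasma compound concentration followed over 8 h. Cmax and half-life derived from the plasma concentration–time profile.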

Data set [3] concerns Rattus norvegicus. Briefly: Inhibition of sEH-P in Sprague-Dawley rat assessed as effect on ratio of sn1-18:1 LPA to corresponding monoacylglycerol species in plasma at 30 mg/kg, po after 8 hrs by LC-MS/MS analysis. The format is functional, organism-based. In a few lines: (§2)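 Male Sprague-Dawley rats given a single oral dose of 30 mg/kg or vehicle (n = 3 per group). Plasma collected 8 h later. Epoxy fatty acid/diol ratios and LPA/corresponding MAG ratios quantified by LC−MS/MS.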

Data set [4] concerns Rattus norvegicus. Briefly: Inhibition of sEH-P in Sprague-Dawley rat assessed as effect on ratio of sn1-20:4 LPA to corresponding monoacylglycerol species in plasma at 30 mg/kg, po after 8 hrs by LC-MS/MS analysis. Type of data set: functional, organism-based. The method, boiled down:
as §2

The target of data set [5] is T1, Bifunctional epoxide hydrolase 2 (Homo sapiens, UniProt P34913).
T1 sequence (P34913 whole entry): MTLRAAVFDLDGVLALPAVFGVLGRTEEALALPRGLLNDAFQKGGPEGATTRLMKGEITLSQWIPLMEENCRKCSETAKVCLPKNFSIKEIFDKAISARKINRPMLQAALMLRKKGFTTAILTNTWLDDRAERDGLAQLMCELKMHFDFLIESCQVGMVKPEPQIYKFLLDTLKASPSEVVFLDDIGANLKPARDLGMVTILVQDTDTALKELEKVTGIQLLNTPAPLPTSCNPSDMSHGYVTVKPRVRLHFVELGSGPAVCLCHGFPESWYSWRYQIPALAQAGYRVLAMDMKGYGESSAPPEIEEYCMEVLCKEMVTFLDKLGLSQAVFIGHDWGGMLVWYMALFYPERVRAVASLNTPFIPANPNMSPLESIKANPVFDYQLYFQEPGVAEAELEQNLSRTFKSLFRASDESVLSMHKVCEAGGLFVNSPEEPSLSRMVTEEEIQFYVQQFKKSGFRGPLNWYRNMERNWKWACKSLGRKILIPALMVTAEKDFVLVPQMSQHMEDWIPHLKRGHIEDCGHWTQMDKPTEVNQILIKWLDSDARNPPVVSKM
Briefly: Inhibition of hexa-His-tagged human soluble epoxide hydrolase C-terminal hydrolase domain expressed in Escherichia coli BL21(DE3) pre-incubated for 30 mins before PHOME substrate addition by fluorescence based assay.

The species named for data set [6] is Homo sapiens.
The nature of data set [7]: Cmax in Sprague-Dawley rat at 30 mg/kg, po monitored over 8 hrs by LC-MS analysis. Also on record: dose 30 mg/kg, route oral. The format is ADME, organism-based. The conditions noted are these: in vivo. The method, boiled down: as §1
Data set [8] deals with T2, Bifunctional epoxide hydrolase 2 (Homo sapiens) (UniProt P34913).
T2 sequence (whole entry): T1 sequence (P34913 whole entry)
The data set is described as follows: Induction of stabilization of hexa-His-tagged human soluble epoxide hydrolase C-terminal hydrolase domain expressed in Escherichia coli BL21(DE3) at 50 uM by differential scanning fluorimetry.

Data set [9] deals with T1, Bifunctional epoxide hydrolase 2. Briefly: Competitive inhibition of full length human soluble epoxide hydrolase pre-incubated for 30 mins before DiFMUP substrate addition by fluorescence based assay.
The species entered for data set [10] is Homo sapiens. Briefly: Induction of stabilization of hexa-His-tagged human soluble epoxide hydrolase N-terminal phosphatase domain expressed in Escherichia coli BL21(DE3) at 50 uM by differential scanning fluorimetry. (In general: In DSF a fluorescence change marks the thermal transition of the protein.)
For data set [11], the target named is Prostaglandin G/H synthase 1 (Homo sapiens, UniProt P23219). Briefly: Inhibition of COX1 in A23187-stimulated human platelets assessed as reduction in TXA2 production. In a few lines: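 Washed human platelets preincubated with increasing compound concentrations, then challenged with calcium ionophore A23187. TXB2 (stable TXA2 metabolite) in supernatant quantified by LC−MS/MS with TXB2-d4 internal standard.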
Prostaglandin G/H synthase 1, sequence (P23219 whole entry): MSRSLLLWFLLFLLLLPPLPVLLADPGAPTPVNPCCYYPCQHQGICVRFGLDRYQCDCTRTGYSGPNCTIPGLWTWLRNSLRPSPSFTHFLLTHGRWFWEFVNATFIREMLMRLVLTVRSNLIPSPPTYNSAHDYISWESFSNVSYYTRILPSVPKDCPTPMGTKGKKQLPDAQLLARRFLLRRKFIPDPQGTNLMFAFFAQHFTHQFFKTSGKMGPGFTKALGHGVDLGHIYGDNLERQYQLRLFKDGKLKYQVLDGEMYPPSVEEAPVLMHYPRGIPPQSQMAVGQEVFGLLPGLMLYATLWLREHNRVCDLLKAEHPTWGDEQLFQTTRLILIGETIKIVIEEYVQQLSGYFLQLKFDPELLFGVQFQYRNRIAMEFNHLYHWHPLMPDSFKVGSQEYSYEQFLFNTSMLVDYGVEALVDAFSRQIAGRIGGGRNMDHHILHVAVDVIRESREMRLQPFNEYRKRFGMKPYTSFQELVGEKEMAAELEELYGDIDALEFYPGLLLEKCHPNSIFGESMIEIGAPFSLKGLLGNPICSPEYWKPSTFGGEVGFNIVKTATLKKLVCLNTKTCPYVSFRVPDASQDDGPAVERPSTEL

The target of data set [12] is T1, Bifunctional epoxide hydrolase 2. Briefly: Inhibition of hydrolase activity of full length human soluble epoxide hydrolase pre-incubated for 30 mins before PHOME substrate addition by fluorescence based assay. In a few lines: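 Hydrolase assay with 0.1 μM full-length enzyme in Bis-Tris pH 7 containing 0.1 mg/mL BSA and 0.01% Triton X-100. Reaction started with PHOME (50 μM final). Triplicates.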

For data set [13] the target is unchanged. Briefly: Inhibition of phosphatase activity of full length human soluble epoxide hydrolase pre-incubated for 30 mins before FDP substrate addition by fluorescence based assay.

Activity calls are given as the source filed them. No cut-off for these calls is given here.

Regarding `O=C(O)CCCc1nc(-c2ccc(Cl)c(Cl)c2)c(-c2ccccc2)o1`, the results for the Ki in data set [1] and in data set [9] were 50 nM and 4.8 µM, respectively. The t1/2 in [2] came out at 7 h. The inhibition result in [3] and in data set [4] was “Active” each time. Further, the IC50 (in general, the concentration that gives 50% inhibition) was found to be 12 µM in data set [5] and 1200 nM in data set [11]. In addition, the ΔTm (commonly the shift of the melting midpoint relative to a reference) in data set [6] amounted to 6.6 °C. Also, the Cmax (usually the peak of the concentration-time curve) in data set [7] was 128 µM. Besides, the result in data set [8] was inactive. Besides, in [10], the result was Active.
Take `O=C(O)CCc1nc(-c2ccccc2)c(-c2ccccc2)o1` [OXAPROZIN]: the IC50 in data set [12] was more than 300 µM; in data set [13], 70 µM.

The values are drawn from ChEMBL document CHEMBL4414562, “Discovery of the First in Vivo Active Inhibitors of the Soluble Epoxide Hydrolase Phosphatase Domain” (J Med Chem, 2019).
